Measurements published in ChEMBL document CHEMBL1811814, “Synthesis and evaluation of indole, pyrazole, chromone and pyrimidine based conjugates for tumor growth inhibitory activities--development of highly efficacious cytotoxic agents” (Eur J Med Chem, 2010).

Assays:
Assay type in all cases: functional
Parameters in all cases: scale not given: the % may be the effect or the level left
A498 = test: Growth inhibition of human A498 cells assessed tumor cell growth at 10^-5 M
How it was run: (§1)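 NCI 60-human-tumor-cell-line panel screen. Each compound was tested at a single concentration of 10^-5 M, and percent growth of tumor cells was recorded for each cell line. Growth inhibition was expressed from these percent-growth values.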

NCI-H226 = test: Growth inhibition of human NCI-H226 cells assessed tumor cell growth at 10^-5 M; how it was run: as §1
MDA-MB-435 = test: Growth inhibition of human MDA-MB-435 cells assessed tumor cell growth at 10^-5 M; how it was run: as §1
KM12 = test: Growth inhibition of human KM12 cells assessed tumor cell growth at 10^-5 M; how it was run: as §1
SK-MEL-5 = test: Growth inhibition of human SK-MEL-5 cells assessed tumor cell growth at 10^-5 M; how it was run: as §1
NCI-H322M = test: Growth inhibition of human NCI-H322M cells assessed tumor cell growth at 10^-5 M; how it was run: as §1
NCI/ADR-RES = test: Growth inhibition of human NCI/ADR-RES cells assessed tumor cell growth at 10^-5 M; how it was run: as §1
786-0 = test: Growth inhibition of human 786-0 cells assessed tumor cell growth at 10^-5 M; how it was run: as §1
MDA-MB-231 = test: Growth inhibition of human MDA-MB-231 cells assessed tumor cell growth at 10^-5 M; how it was run: as §1
CCRF-CEM = test: Growth inhibition of human CCRF-CEM cells assessed tumor cell growth at 10^-5 M; how it was run: as §1
OVCAR-4 = test: Growth inhibition of human OVCAR4 cells assessed tumor cell growth at 10^-5 M; how it was run: as §1
T47D = test: Growth inhibition of human T47D cells assessed tumor cell growth at 10^-5 M
How it was run: (§2)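 Single-dose screen at 10^-5 M across the 60 human tumor cell line panel, run to NCI standards. The value is the percent growth of each cell line in the presence of compound. Compounds active at this dose moved on to five-concentration testing (10^-4 to 10^-8 M).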

HOP-62 = test: Growth inhibition of human HOP62 cells assessed tumor cell growth at 10^-5 M; how it was run: as §1
SK-OV-3 = test: Growth inhibition of human SKOV3 cells assessed tumor cell growth at 10^-5 M; how it was run: as §1
Malme-3M = test: Growth inhibition of human MALME-3M cells assessed tumor cell growth at 10^-5 M; how it was run: as §1
UACC-257 = test: Growth inhibition of human UACC257 cells assessed tumor cell growth at 10^-5 M; how it was run: as §2
OVCAR-5 = test: Growth inhibition of human OVCAR5 cells assessed tumor cell growth at 10^-5 M; how it was run: as §1
OVCAR-8 = test: Growth inhibition of human OVCAR8 cells assessed tumor cell growth at 10^-5 M; how it was run: as §1
U-251 = test: Growth inhibition of human U251 cells assessed tumor cell growth at 10^-5 M; how it was run: as §2
RXF 393 = test: Growth inhibition of human RXF393 cells assessed tumor cell growth at 10^-5 M; how it was run: as §1
MCF7 = test: Growth inhibition of human MCF7 cells assessed tumor cell growth at 10^-5 M; how it was run: as §1
HOP-92 = test: Growth inhibition of human HOP92 cells assessed tumor cell growth at 10^-5 M; how it was run: as §1
HT-29 = test: Growth inhibition of human HT-29 cells assessed tumor cell growth at 10^-5 M; how it was run: as §1
HCC 2998 = test: Growth inhibition of human HCC2998 cells assessed tumor cell growth at 10^-5 M; how it was run: as §1
HL-60(TB) = test: Growth inhibition of human HL-60(TB) cells assessed tumor cell growth at 10^-5 M
How it was run: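 HL-60(TB), part of the 60-line panel, tested at a single concentration of 10^-5 M. The read-out is percent tumor cell growth relative to untreated growth.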

ACHN = test: Growth inhibition of human ACHN cells assessed tumor cell growth at 10^-5 M; how it was run: as §1
SNB-19 = test: Growth inhibition of human SNB19 cells assessed tumor cell growth at 10^-5 M; how it was run: as §2
NCI-H522 = test: Growth inhibition of human NCI-H522 cells assessed tumor cell growth at 10^-5 M; how it was run: as §1
SK-MEL-2 = test: Growth inhibition of human SK-MEL-2 cells assessed tumor cell growth at 10^-5 M; how it was run: as §1
HCT-15 = test: Growth inhibition of human HCT15 cells assessed tumor cell growth at 10^-5 M; how it was run: as §1
IGROV-1 = test: Growth inhibition of human IGROV1 cells assessed tumor cell growth at 10^-5 M; how it was run: as §1
DU-145 = test: Growth inhibition of human DU145 cells assessed tumor cell growth at 10^-5 M; how it was run: as §1
UO-31 = test: Growth inhibition of human UO31 cells assessed tumor cell growth at 10^-5 M; how it was run: as §2
[1] = Growth inhibition of human Hs 578T cells assessed tumor cell growth at 10^-5 M; how it was run: as §1
NCI-H460 = test: Growth inhibition of human NCI-H460 cells assessed tumor cell growth at 10^-5 M; how it was run: as §1
M14 = test: Growth inhibition of human M14 cells assessed tumor cell growth at 10^-5 M; how it was run: as §1
SW-620 = test: Growth inhibition of human SW620 cells assessed tumor cell growth at 10^-5 M; how it was run: as §2
SF-539 = test: Growth inhibition of human SF539 cells assessed tumor cell growth at 10^-5 M; how it was run: as §1
SF-268 = test: Growth inhibition of human SF268 cells assessed tumor cell growth at 10^-5 M; how it was run: as §1
SF-295 = test: Growth inhibition of human SF295 cells assessed tumor cell growth at 10^-5 M; how it was run: as §1
TK-10 = test: Growth inhibition of human TK10 cells assessed tumor cell growth at 10^-5 M; how it was run: as §2
HCT-116 = test: Growth inhibition of human HCT116 cells assessed tumor cell growth at 10^-5 M; how it was run: as §1
MOLT-4 = test: Growth inhibition of human MOLT4 cells assessed tumor cell growth at 10^-5 M; how it was run: as §1
CAKI-1 = test: Growth inhibition of human Caki1 cells assessed tumor cell growth at 10^-5 M; how it was run: as §1
SNB-75 = test: Growth inhibition of human SNB75 cells assessed tumor cell growth at 10^-5 M; how it was run: as §2
EKVX = test: Growth inhibition of human EKVX cells assessed tumor cell growth at 10^-5 M; how it was run: as §1
A549 = test: Growth inhibition of human A549 cells assessed tumor cell growth at 10^-5 M; how it was run: as §1
K562 = test: Growth inhibition of human K562 cells assessed tumor cell growth at 10^-5 M; how it was run: as §1
SN12C = test: Growth inhibition of human SN12C cells assessed tumor cell growth at 10^-5 M; how it was run: as §1
LOX IMVI = test: Growth inhibition of human LOXIMVI cells assessed tumor cell growth at 10^-5 M; how it was run: as §1
PC-3 = test: Growth inhibition of human PC3 cells assessed tumor cell growth at 10^-5 M; how it was run: as §1
UACC-62 = test: Growth inhibition of human UACC62 cells assessed tumor cell growth at 10^-5 M; how it was run: as §2
BT-549 = test: Growth inhibition of human BT549 cells assessed tumor cell growth at 10^-5 M; how it was run: as §1
[2] = Growth inhibition of human […] cells assessed tumor cell growth at 10^-5 M; how it was run: as §1
MDA-MB-468 = test: Growth inhibition of human MDA-MB-468 cells assessed tumor cell growth at 10^-5 M; how it was run: as §1
SK-MEL-28 = test: Growth inhibition of human SK-MEL-28 cells assessed tumor cell growth at 10^-5 M; how it was run: as §1
OVCAR-3 = test: Growth inhibition of human OVCAR3 cells assessed tumor cell growth at 10^-5 M; how it was run: as §1
NCI-H23 = test: Growth inhibition of human NCI-H23 cells assessed tumor cell growth at 10^-5 M; how it was run: as §1
COLO 205 = test: Growth inhibition of human COLO205 cells assessed tumor cell growth at 10^-5 M; how it was run: as §1

Cc1ccc(S(=O)(=O)n2cc(/C=C3\C(=O)Nc4ccccc43)c3ccccc32)cc1
Activity (A498): 102%
Activity (NCI-H226): 86.3%
Activity (MDA-MB-435): 93.2%
Activity (KM12): 97%
Activity (SK-MEL-5): 84.9%
Activity (NCI-H322M): 106.5%
Activity (NCI/ADR-RES): 92.1%
Activity (786-0): 99.7%
Activity (MDA-MB-231): 66.4%
Activity (CCRF-CEM): 95.6%
Activity (OVCAR-4): 70.1%
Activity (T47D): 77.3%
Activity (HOP-62): 98.5%
Activity (SK-OV-3): 99.1%
Activity (Malme-3M): 111%
Activity (UACC-257): 84%
Activity (OVCAR-5): 87.3%
Activity (OVCAR-8): 91.2%
Activity (U-251): 86.4%
Activity (RXF 393): 97.6%
Activity (MCF7): 56.6%
Activity (HOP-92): 67.4%
Activity (HT-29): 104.5%
Activity (HCC 2998): 98.6%
Activity (HL-60(TB)): 100.6%
Activity (ACHN): 82.2%
Activity (SNB-19): 85.2%
Activity (NCI-H522): 111.2%
Activity (SK-MEL-2): 86.6%
Activity (HCT-15): 79.5%
Activity (IGROV-1): 73%
Activity (DU-145): 101.5%
Activity (UO-31): 60.9%
Activity [1]: 92.2%
Activity (NCI-H460): 97.3%
Activity (M14): 96%
Activity (SW-620): 103%
Activity (SF-539): 93.1%
Activity (SF-268): 88.4%
Activity (SF-295): 97.1%
Activity (TK-10): 117.8%
Activity (HCT-116): 92.5%
Activity (MOLT-4): 95.7%
Activity (CAKI-1): 53.7%
Activity (SNB-75): 73.4%
Activity (EKVX): 93.8%
Activity (A549): 88.2%
Activity (K562): 85%
Activity (SN12C): 88.3%
Activity (LOX IMVI): 82.7%
Activity (PC-3): 92.8%
Activity (UACC-62): 64%
Activity (BT-549): 97.5%
Activity [2]: 80.7%
Activity (MDA-MB-468): 117.2%
Activity (SK-MEL-28): 86.8%
Activity (OVCAR-3): 83.7%
Activity (NCI-H23): 89.8%
Activity (COLO 205): 54.4%

O=C1/C(=C\c2cn(C(=O)c3c(Cl)cccc3Cl)c3ccccc23)c2ccccc2N1C(=O)c1c(Cl)cccc1Cl
Activity (A498): 126%
Activity (NCI-H226): 92.9%
Activity (MDA-MB-435): 112%
Activity (KM12): 99.3%
Activity (SK-MEL-5): 84.8%
Activity (NCI-H322M): 124%
Activity (NCI/ADR-RES): 104%
Activity (786-0): 100%
Activity (MDA-MB-231): 74.3%
Activity (CCRF-CEM): 87%
Activity (OVCAR-4): 104%
Activity (T47D): 91.6%
Activity (HOP-62): 98.7%
Activity (SK-OV-3): 93.4%
Activity (Malme-3M): 94.9%
Activity (UACC-257): 104%
Activity (OVCAR-5): 83.7%
Activity (OVCAR-8): 94.1%
Activity (U-251): 87.1%
Activity (RXF 393): 113%
Activity (MCF7): 84.8%
Activity (HOP-92): 48.5%
Activity (HT-29): 108%
Activity (HCC 2998): 116%
Activity (HL-60(TB)): 109%
Activity (ACHN): 78.6%
Activity (SNB-19): 97.3%
Activity (NCI-H522): 87.4%
Activity (SK-MEL-2): 92.3%
Activity (HCT-15): 65.9%
Activity (IGROV-1): 69.9%
Activity (DU-145): 135%
Activity (UO-31): 72%
Activity [1]: 152%
Activity (NCI-H460): 114%
Activity (M14): 94.2%
Activity (SW-620): 117%
Activity (SF-539): 95%
Activity (SF-268): 95.7%
Activity (SF-295): 90.6%
Activity (TK-10): 101%
Activity (HCT-116): 82.5%
Activity (MOLT-4): 84%
Activity (CAKI-1): 67.5%
Activity (SNB-75): 88.8%
Activity (EKVX): 99.4%
Activity (A549): 91.2%
Activity (K562): 85.2%
Activity (SN12C): 92.7%
Activity (LOX IMVI): 95.8%
Activity (PC-3): 73.1%
Activity (UACC-62): 63.8%
Activity (BT-549): 85.3%
Activity [2]: 75%
Activity (MDA-MB-468): 126%
Activity (SK-MEL-28): 103%
Activity (OVCAR-3): 96.7%
Activity (NCI-H23): 96.6%
Activity (COLO 205): 69%
